pIC50: −log10 of the molar value.
Legend:
[1] = test system: Plasmodium falciparum; experiment: Antimalarial activity against blood stage forms of Plasmodium falciparum 3D7; assay type: functional, organism-based
[2] = Inhibition of Plasmodium falciparum recombinant NDH2 expressed in Escherichia coli F571 using decyclubiquinone as substrate at 1 min by spectrophotometry
[3] = test system: Plasmodium falciparum; experiment: Antimalarial activity against atoquinone-resistant Plasmodium falciparum TM90C2B; assay type: functional, organism-based
[4] = Inhibition of Plasmodium falciparum cytochrome b-c1 complex using decylubiquinol as substrate by spectrophotometry
[5] = test system: Plasmodium falciparum; experiment: Antimalarial activity against chloroquine-resistant Plasmodium falciparum W2; assay type: functional, organism-based
[6] = test system: Plasmodium berghei; experiment: Antimalarial activity against Plasmodium berghei infected in CD1 mouse assessed as decrease in parasitemia at 20 mg/kg, po administered using Na2CO3 vehicle measured on day 4 relative to control; assay type: functional; set-up: scale not given: the % may be the effect or the level left
Method in brief: (§1)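 Peters' standard 4-day suppressive test in male CD-1 mice infected with Plasmodium berghei by intraperitoneal injection. Compound given orally at 20 mg/kg, with 5 mice per group. Read-out is % parasite clearance on day 4. Vehicles were SSV (often as suspensions), DET (fully dissolved) or sodium carbonate solution, as specified in each line.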

[7] = test system: Plasmodium berghei; experiment: Antimalarial activity against Plasmodium berghei infected in CD1 mouse assessed as decrease in parasitemia at 20 mg/kg, po administered using standard suspension vehicle measured on day 4 relative to control; assay type: functional; set-up: scale not given: the % may be the effect or the level left; method in brief: as §1
[8] = test system: Plasmodium berghei; experiment: Antimalarial activity against Plasmodium berghei infected in CD1 mouse assessed as decrease in parasitemia at 20 mg/kg, po administered using 5% DMSO and 5% EtOH in tetraglycol vehicle measured on day 4 relative to control; assay type: functional; set-up: scale not given: the % may be the effect or the level left; method in brief: as §1

COc1ccc(-c2cc(=O)c3ccccc3[nH]2)cc1
pIC50 [1]: < 6.00

O=c1c(-c2ccc(Oc3ccc(OC(F)(F)F)cc3)cc2)c(CO)[nH]c2ccccc12
pIC50 [2]: < 4.25
pIC50 [1]: 7.04

Cc1c(-c2ccc(C(F)(F)F)cc2)[nH]c2ccccc2c1=O
pIC50 [2]: 7.05
pIC50 [1]: 6.12

Cc1c(-c2ccc(OC(F)(F)F)cc2)[nH]c2ccccc2c1=O
pIC50 [1]: < 6.00

Cc1c(-c2ccc(C(F)(F)F)cc2)[nH]c2ncccc2c1=O
pIC50 [1]: < 6.00

Cc1c(-c2ccc(OC(F)(F)F)cc2)[nH]c2ncccc2c1=O
pIC50 [1]: < 6.00

COc1ccc(-c2[nH]c3ncccc3c(=O)c2C)cc1
pIC50 [1]: < 6.00

Cc1c(-c2ccc(Br)cc2)[nH]c2ncccc2c1=O
pIC50 [1]: < 6.00

O=c1cc(-c2ccc(C(F)(F)F)cc2)[nH]c2ccccc12
pIC50 [2]: 7.28
pIC50 [1]: 6.24

O=c1cc(-c2ccc(OC(F)(F)F)cc2)[nH]c2ccccc12
pIC50 [2]: 7.32
pIC50 [1]: 6.17

O=c1cc(-c2ccc(O)cc2)[nH]c2ccccc12
pIC50 [1]: < 6.00

O=c1c(Cl)c(-c2ccc(OC(F)(F)F)cc2)[nH]c2ccccc12
pIC50 [2]: 6.60
pIC50 [1]: 6.29

COc1ccc(-c2[nH]c3ccccc3c(=O)c2Cl)cc1
pIC50 [2]: 5.78
pIC50 [1]: 6.25

Cc1c(-c2ccc(Cc3ccccc3)cc2)[nH]c2ccccc2c1=O
pIC50 [3]: 6.38
pIC50 [2]: 7.56
pIC50 [1]: 6.97

Cc1c(-c2cccc(Cc3ccc(OC(F)(F)F)cc3)c2)[nH]c2ccccc2c1=O
pIC50 [3]: 7.19
pIC50 [4]: 6.66
pIC50 [2]: 7.30
pIC50 [1]: 7.59

Cc1c(-c2ccc(Cc3ccc(F)cc3)cc2)[nH]c2ccccc2c1=O
pIC50 [3]: 6.56
pIC50 [4]: 7.59
pIC50 [2]: > 9.00
pIC50 [1]: 7.08

COc1ccc(Cc2ccc(-c3[nH]c4ccccc4c(=O)c3C)cc2)cc1
pIC50 [3]: 6.24
pIC50 [2]: 6.95
pIC50 [1]: 7.43

Cc1c(-c2ccc(Cc3ccc(OC(F)(F)F)cc3)cc2)[nH]c2ccc(C(F)(F)F)cc2c1=O
pIC50 [1]: 6.18

Cc1c(-c2ccc(Cc3ccc(OC(F)(F)F)cc3)cc2)[nH]c2cc(C(F)(F)F)ccc2c1=O
pIC50 [1]: 6.67

Cc1c(-c2ccc(Cc3ccc(OC(F)(F)F)cc3)cc2)[nH]c2cc(F)c(Cl)cc2c1=O
pIC50 [1]: 7.15

Cc1c(-c2ccc(Cc3ccc(OC(F)(F)F)cc3)cc2)[nH]c2cc(Cl)c(F)cc2c1=O
pIC50 [1]: 7.42

COc1cccc2[nH]c(-c3ccc(Cc4ccc(OC(F)(F)F)cc4)cc3)c(C)c(=O)c12
pIC50 [1]: 6.18

COc1ccc2[nH]c(-c3ccc(Cc4ccc(OC(F)(F)F)cc4)cc3)c(C)c(=O)c2c1
pIC50 [1]: 6.33

COc1ccc2c(=O)c(C)c(-c3ccc(Cc4ccc(OC(F)(F)F)cc4)cc3)[nH]c2c1
pIC50 [5]: 7.89
pIC50 [1]: 8.10

COc1cccc2c(=O)c(C)c(-c3ccc(Cc4ccc(OC(F)(F)F)cc4)cc3)[nH]c12
pIC50 [1]: 6.42

Cc1c(-c2cccc(Cc3ccc(OC(F)(F)F)cc3)c2)[nH]c2ccc(Cl)cc2c1=O
pIC50 [3]: 7.51
pIC50 [1]: 8.08

Cc1c(-c2cccc(Cc3ccc(OC(F)(F)F)cc3)c2)[nH]c2cc(Cl)ccc2c1=O
pIC50 [3]: 7.03
pIC50 [1]: 7.47

Cc1c(-c2ccc(Cc3ccc(F)cc3)cc2)[nH]c2cc(Cl)ccc2c1=O
pIC50 [2]: 6.71

Cc1c(-c2ccc(Cc3ccc(OC(F)(F)F)cc3)cc2F)[nH]c2cc(Cl)ccc2c1=O
pIC50 [1]: 7.52

Cc1c(-c2ccc(Oc3ccc(Cl)cc3)cc2)[nH]c2ccccc2c1=O
pIC50 [3]: 6.10
pIC50 [2]: 7.44
pIC50 [1]: 6.64

Cc1c(-c2ccc(Cc3ccc(OC(F)(F)F)cc3)cc2)[nH]c2ccc(O)cc2c1=O
pIC50 [1]: 6.33

Cc1c(-c2ccc(Cc3ccc(OC(F)(F)F)cc3)cc2)[nH]c2cc(O)ccc2c1=O
pIC50 [1]: 6.86

Cc1c(-c2ccc(Cc3ccc(OC(F)(F)F)cc3)cc2)[nH]c2c(O)cccc2c1=O
pIC50 [1]: 6.09

CC(=O)Oc1cccc2c(=O)c(C)c(-c3ccc(Cc4ccc(OC(F)(F)F)cc4)cc3)[nH]c12
pIC50 [1]: 6.39

Cc1c(-c2ccc(Cc3ccc(OC(F)(F)F)cc3)cc2)[nH]c2ncccc2c1=O
pIC50 [3]: 5.73
pIC50 [2]: 7.01
pIC50 [1]: 6.39

Cc1c(-c2ccc(Cc3ccc(OC(F)(F)F)cc3)cc2)[nH]c2cc(F)ccc2c1=O
pIC50 [3]: 6.72
pIC50 [2]: 7.92
pIC50 [1]: 7.16

Cc1c(-c2ccc(Cc3ccc(OC(F)(F)F)cc3)cc2)[nH]c2cc(F)c(F)cc2c1=O
pIC50 [3]: 6.68
pIC50 [2]: 7.51
pIC50 [1]: 7.62

Cc1c(-c2ccc(Cc3ccc(F)cc3)cc2)[nH]c2ncccc2c1=O
pIC50 [1]: 6.30

O=c1cc(-c2ccc(Cc3ccc(OC(F)(F)F)cc3)cc2)[nH]c2ccccc12
pIC50 [5]: 7.44
pIC50 [3]: 6.60
pIC50 [4]: 7.86
pIC50 [2]: 8.21
pIC50 [1]: 7.32

O=c1cc(-c2ccc(Cc3ccc(OC(F)(F)F)cc3)cc2)[nH]c2cc(F)c(F)cc12
pIC50 [3]: 6.20
pIC50 [1]: 7.80

O=c1cc(-c2ccc(Cc3ccc(OC(F)(F)F)cc3)cc2)[nH]c2cc(Cl)c(Cl)cc12
pIC50 [2]: 6.76
pIC50 [1]: 7.55

COc1cc2[nH]c(-c3ccc(Cc4ccc(OC(F)(F)F)cc4)cc3)cc(=O)c2cc1F
pIC50 [1]: 7.41

O=c1cc(-c2ccc(Cc3ccc(OC(F)(F)F)cc3)cc2)[nH]c2ccc(N3CCNCC3)cc12
pIC50 [1]: 6.37

O=c1cc(-c2ccc(Cc3ccc(OC(F)(F)F)cc3)cc2)[nH]c2cc(N3CCNCC3)ccc12
pIC50 [1]: 6.35

COC(=O)c1ccc(Cc2ccc(-c3cc(=O)c4ccccc4[nH]3)cc2)cc1
pIC50 [2]: 7.72
pIC50 [1]: 6.57

O=c1cc(-c2ccc(Cc3ccc(OC(F)(F)F)cc3)cc2)[nH]c2cc(O)c(F)cc12
pIC50 [1]: < 6.00

O=c1cc(-c2ccc(Cc3ccc(CO)cc3)cc2)[nH]c2ccccc12
pIC50 [1]: < 6.00

O=c1c(Cl)c(-c2ccc(Cc3ccc(OC(F)(F)F)cc3)cc2)[nH]c2ccccc12
pIC50 [5]: 7.66
pIC50 [3]: 6.48
pIC50 [2]: 6.86
pIC50 [1]: 7.72

Cc1[nH]c2ccccc2c(=O)c1-c1ccc(Cc2ccc(OC(F)(F)F)cc2)cc1
pIC50 [5]: 7.38
pIC50 [2]: 6.31
pIC50 [1]: 7.44

Cc1[nH]c2ccccc2c(=O)c1-c1ccc(Oc2ccc(OC(F)(F)F)cc2)cc1
pIC50 [5]: 7.47
pIC50 [2]: 6.72
pIC50 [1]: 8.00

O=c1c(-c2ccc(Oc3ccc(OC(F)(F)F)cc3)cc2)c[nH]c2ccccc12
pIC50 [1]: 6.10

CCOC(=O)c1c(-c2ccc(Cc3ccc(OC(F)(F)F)cc3)cc2)[nH]c2ccccc2c1=O
pIC50 [3]: 5.85
pIC50 [2]: 6.57
pIC50 [1]: 7.40

CCOC(=O)c1c(-c2ccc(Cc3ccc(OC(F)(F)F)cc3)cc2)[nH]c2cc(Cl)ccc2c1=O
pIC50 [3]: 7.04
pIC50 [1]: 7.59

O=c1c(CO)c(-c2ccc(Cc3ccc(OC(F)(F)F)cc3)cc2)[nH]c2cc(Cl)ccc12
pIC50 [3]: 6.48
pIC50 [1]: 7.20

O=c1c(CO)c(-c2ccc(Oc3ccc(OC(F)(F)F)cc3)cc2)[nH]c2cc(Cl)ccc12
pIC50 [1]: 6.70

CCOC(=O)Oc1c(C)c(-c2ccc(Cc3ccc(OC(F)(F)F)cc3)cc2)nc2ccccc12
pIC50 [3]: 8.17
pIC50 [1]: 7.57

CCOC(=O)Oc1c(-c2ccc(Cc3ccc(OC(F)(F)F)cc3)cc2)c(C)nc2ccccc12
pIC50 [3]: 6.65
pIC50 [1]: 7.57

CCOC(=O)Oc1c(C)c(-c2ccc(Oc3ccc(OC(F)(F)F)cc3)cc2)nc2ccccc12
pIC50 [3]: 6.39
pIC50 [1]: 7.22

Cc1c(-c2ccc(Cc3ccc(OC(F)(F)F)cc3)cc2)n(O)c2ccccc2c1=O
pIC50 [5]: 8.10
pIC50 [3]: 6.66
pIC50 [2]: 7.26
pIC50 [1]: 7.66

Cc1c(-c2ccc(Cc3ccc(OC(F)(F)F)cc3)cc2)n(O)c2cc(Cl)ccc2c1=O
pIC50 [3]: < 6.00
pIC50 [1]: 6.83

Cc1c(-c2ccc(Cc3ccc(OC(F)(F)F)cc3)cc2)c(=O)c2ccccc2n1O
pIC50 [3]: 6.17
pIC50 [2]: 7.87
pIC50 [1]: 6.76

O=c1cc(-c2ccc(Cc3ccc(OC(F)(F)F)cc3)cc2)n(O)c2ccccc12
pIC50 [3]: 6.39
pIC50 [2]: 7.15
pIC50 [1]: 6.58

Cc1c(-c2ccc(Oc3ccc(OC(F)(F)F)cc3)cc2)n(O)c2ccccc2c1=O
pIC50 [3]: 6.25
pIC50 [2]: 6.97
pIC50 [1]: 7.46

Cc1c(-c2ccc(Oc3ccc(OCCN4CCOCC4)cc3)cc2)[nH]c2ccccc2c1=O
pIC50 [1]: < 6.00

Cc1c(-c2ccc(Oc3cccc(OCCN4CCOCC4)c3)cc2)[nH]c2ccccc2c1=O
pIC50 [1]: 6.14

Cc1c(-c2ccc(Cc3cccc(OCCN4CCOCC4)c3)cc2)[nH]c2ccccc2c1=O
pIC50 [2]: 6.55
pIC50 [1]: 6.45

Cc1c(-c2ccc(Cc3ccc(OC(F)(F)F)cc3)cc2)nc2cc(Cl)ccc2c1OP(=O)(O)O
Activity [6]: 100%

Cc1c(-c2ccc(Cc3ccc(OC(F)(F)F)cc3)cc2)nc2cc(Cl)ccc2c1OC(=O)N1CCOCC1
Activity [6]: 100%

O=C1C(O)=C([C@H]2CC[C@H](c3ccc(Cl)cc3)CC2)C(=O)c2ccccc21 [ATOVAQUONE]
Activity [7]: 100%
Activity [8]: 100%
